Laboratory results as given in article PMC10951637 (iScience, 2024).

Key:
[1] = cited from earlier work
[2] = phase 2b, oral, adults with obesity; cited from earlier work
[3] = tested on: diabetic db/db mice; assay: Chronic efficacy study; assay type: in vivo; settings: for HbA1c value attenuated from baseline / body weight increase: 25 nmol/kg s.c. once daily for 4 weeks, n = 5; for reduction of AUC glucose 0–210 min, OGTT day 15: chronic study, 25 nmol/kg s.c. once daily, day 15, n = 5
[4] = tested on: blood glucose of non-fasted db/db mice; assay: Hypoglycemic duration assay; assay type: in vivo, C57BL/6 db/db mice; settings: single s.c. dose 25 nmol/kg, 0 to 36 h, n = 5
In short: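 Non-fasted male C57BL/6 db/db mice with free food and water were randomised into groups (n = 5). Each got one s.c. dose of 25 nmol/kg test compound, or PBS as control. Tail-blood glucose was read by glucometer at 0, 0.5, 1, 2, 4, 6, 8, 10, 24 and 36 h. […] Data are mean ± SD, one-way ANOVA with Tukey test.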

[5] = phase III study (SURPASS-1), across all doses

tirzepatide: imbalanced GLP-1R/GIPR co-agonist, fatty diacid conjugated to K
weight loss ([1]; in T2D treatment and in obesity independent of diabetes): more than 20% | incidence of gastrointestinal disorders [1, 5]: 28–41% | study drug discontinuation [1, 5]: 3–7%

N#Cc1ccc(COc2cccc(C3CCN(Cc4nc5ccc(C(=O)O)cc5n4C[C@@H]4CCO4)CC3)n2)c(F)c1 [Danuglipron]
discontinuation rate [2]: greater than 50% | rate of diarrhea [2]: 25% | rate of nausea [2]: 73% | rate of vomiting [2]: 47%

exendin-4: GLP-1R mono-agonist
HbA1c value attenuated from baseline [3]: approximately 15% | body weight increase [3]: ~6.9% | reduction of AUC glucose 0–210 min, OGTT day 15 [3]: ~18% | glucose AUC0–36h (in words) [4]: comparable to that of the PBS group

liraglutide
HbA1c value attenuated from baseline [3]: ~30% | body weight increase [3]: ~7.4% | reduction of AUC glucose 0–210 min, OGTT day 15 [3]: ~40%
